Results published in ChEMBL document CHEMBL4308891, “Small molecules inhibit ex vivo tumor growth in bone” (Bioorg Med Chem, 2018).
Values belong to the compound of their own block, whether it stands above or below them. Active and inactive are the calls of the source. The calls are words filed in the database; no cut-off is given here.

What was measured:
MDA-MB-231 [1] = assay: Antiinvasive activity in human MDA-MB-231 cells assessed as inhibition of cell invasion at 5 uM by boyden chamber method relative to control; assay type: functional
MDA-MB-231 [2] = assay: (§1) Ex vivo antitumor activity against human MDA-MB-231 cells co-cultured with neonatal Swiss mouse bone in BGJb medium assessed as inhibition of tumor growth at 5 uM administered simultaneously with cancer cells measured on day 5 post treatment by Gaussia luciferase reporter gene assay relative to control; assay type: functional
How it was run: (§2)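 Calvariae from […] Swiss mouse pups were punched into 4 or 5 mm disks. Each was seeded with 1 x 10^4 tumor cells (lentiviral secreted Gaussia luciferase/GFP-blasticidin, FACS-sorted GFP+) in BGJb plus 10% fetal calf serum at 37°C, 5% CO2. After 24 h bones moved to fresh wells; medium changed every 2 days. Conditioned-medium luciferase read as RLU. Biological triplicate, mean ± SD, Welch's t-test.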

MDA-MB-231 [3] = assay: as §1, with “day 7” for “day 5”; assay type: functional; how it was run: as §2
MDA-MB-231 [4] = assay: (§3) Ex vivo antitumor activity against human MDA-MB-231 cells co-cultured with neonatal Swiss mouse bone in BGJb medium assessed as inhibition of tumor growth at 5 uM administered on day 2 post cancer cells addition measured on day 5 post treatment by Gaussia luciferase reporter gene assay relative to control; assay type: functional; how it was run: as §2
MDA-MB-231 [5] = assay: as §3, with “day 7” for “day 5”; assay type: functional; how it was run: as §2
MDA-MB-231 [6] = assay: Antiinvasive activity in human MDA-MB-231 cells by boyden chamber method; assay type: functional, cell-based
MDA-MB-231 [7] = assay: Cytotoxicity against human MDA-MB-231 cells at 0.625 to 5 uM after 24 hrs; assay type: cell-based; conditions: mda-mb-231, 24 h
U-87 MG [8] = assay: Antiinvasive activity in human U87 cells at 5 uM by boyden chamber method; assay type: functional, cell-based; conditions: U-87MG ATCC
NCI-H460 [9] = assay: Antiinvasive activity in human NCI-H460 cells at 5 uM by boyden chamber method; assay type: functional, cell-based
MIA PaCa-2 [10] = assay: Antiinvasive activity in human MIAPaCa2 cells at 5 uM by boyden chamber method; assay type: functional, cell-based
U-87 MG [11] = assay: Cytotoxicity against human U87 cells after 24 hrs; assay type: cell-based; conditions: u-87mg atcc
NCI-H460 [12] = assay: Cytotoxicity against human NCI-H460 cells after 24 hrs; assay type: cell-based; conditions: nci-h460, 24 h
MIA PaCa-2 [13] = assay: Cytotoxicity against human MIAPaCa2 cells after 24 hrs; assay type: cell-based; conditions: mia paca-2, 24 h
MDA-MB-231 [14] = assay: Antimigratory activity in human MDA-MB-231 cells at 10 uM after 9 hrs by wound healing assay; assay type: functional, cell-based
How it was run: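 Confluent monolayers in 12-well plates were scratched with a micropipette tip, washed, then cultured in complete medium with compound. Gap width between wound edges was measured by microscopy in three random regions right after wounding and at 6 and 9 h.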

[15] = Inhibition of angiogenesis in human HRMEC assessed as inhibition of endothelial cell tube formation up to 10 uM after 8 hrs by microscopic analysis
How it was run: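 Primary human retinal microvascular endothelial cells were grown on Matrigel in complete medium for 8 h, then tubule formation was measured. Significance was assessed by ANOVA.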

MDA-MB-231 [16] = assay: Cytotoxicity against human MDA-MB-231 cells at 12.5 uM after 3 days by MTS assay; assay type: cell-based; conditions: mda-mb-231, 72 h
Bone [17] = assay: Down regulation of TRAP expression in neonatal Swiss mouse calvariae bone co-cultured with human MDA-MB-231 cells measured on day 7 post treatment by SYBR green-dye based RT-qPCR analysis; assay type: functional, tissue-based; conditions: Bone element
How it was run: (§4)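 Calvarial disk cultures ([…] Swiss pups) in BGJb plus 10% fetal calf serum were PBS-washed at day 7 and bead-homogenized in Qiazol. Aqueous-phase RNA was isolated, reverse-transcribed and run in triplicate real-time PCR with species-specific primers. Expression was normalized to ribosomal protein L32 mRNA. n = 3 or 4 cultures, ANOVA.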

Bone [18] = assay: Down regulation of RANKL expression in neonatal Swiss mouse calvariae bone co-cultured with human MDA-MB-231 cells measured on day 7 post treatment by SYBR green-dye based RT-qPCR analysis; assay type: functional, tissue-based; conditions: Bone element; how it was run: as §4
Bone [19] = assay: Effect on Col1A1 expression in neonatal Swiss mouse calvariae bone co-cultured with human MDA-MB-231 cells measured on day 7 post treatment by SYBR green-dye based RT-qPCR analysis; assay type: functional, tissue-based; conditions: Bone element; how it was run: as §4
Bone [20] = assay: Effect on osteocalcin expression in neonatal Swiss mouse calvariae bone co-cultured with human MDA-MB-231 cells measured on day 7 post treatment by SYBR green-dye based RT-qPCR analysis; assay type: functional, tissue-based; conditions: Bone element; how it was run: as §4
MDA-MB-231 [21] = assay: Effect on ICAM expression in human MDA-MB-231 cells co-cultured with neonatal Swiss mouse calvariae bone measured on day 7 post treatment by SYBR green-dye based RT-qPCR analysis; assay type: functional, cell-based; how it was run: as §4
MDA-MB-231 [22] = assay: Down regulation of ENPP1 expression in human MDA-MB-231 cells co-cultured with neonatal Swiss mouse calvariae bone measured on day 7 post treatment by SYBR green-dye based RT-qPCR analysis relative to control; assay type: functional; how it was run: as §4
MDA-MB-231 [23] = assay: Effect on CTGF expression in human MDA-MB-231 cells co-cultured with neonatal Swiss mouse calvariae bone measured on day 7 post treatment by SYBR green-dye based RT-qPCR analysis; assay type: functional, cell-based; how it was run: as §4
MDA-MB-231 [24] = assay: Effect on CCL2 expression in human MDA-MB-231 cells co-cultured with neonatal Swiss mouse calvariae bone measured on day 7 post treatment by SYBR green-dye based RT-qPCR analysis; assay type: functional, cell-based; how it was run: as §4
MDA-MB-231 [25] = assay: Down regulation of IL11 expression in human MDA-MB-231 cells co-cultured with neonatal Swiss mouse calvariae bone measured on day 7 post treatment by SYBR green-dye based RT-qPCR analysis relative to control; assay type: functional; how it was run: as §4
MDA-MB-231 [26] = assay: Down regulation of IL-8 expression in human MDA-MB-231 cells co-cultured with neonatal Swiss mouse calvariae bone measured on day 7 post treatment by SYBR green-dye based RT-qPCR analysis; assay type: functional, cell-based; how it was run: as §4
MDA-MB-231 [27] = assay: Down regulation of FGF5 expression in human MDA-MB-231 cells co-cultured with neonatal Swiss mouse calvariae bone measured on day 7 post treatment by SYBR green-dye based RT-qPCR analysis; assay type: functional, cell-based; how it was run: as §4
MDA-MB-231 [28] = assay: Upregulation of BCL2L1 expression in human MDA-MB-231 cells co-cultured with neonatal Swiss mouse calvariae bone measured on day 7 post treatment by SYBR green-dye based RT-qPCR analysis; assay type: functional, cell-based; how it was run: as §4
MDA-MB-231 [29] = assay: Upregulation of Fas expression in human MDA-MB-231 cells co-cultured with neonatal Swiss mouse calvariae bone measured on day 7 post treatment by SYBR green-dye based RT-qPCR analysis; assay type: functional, cell-based; how it was run: as §4

Compound: COc1cccc(C2=NNC3C(=O)N(CCc4c[nH]c5ccccc45)C(c4cccc(F)c4)C23)c1 (centres undefined)
inhibition at 5 µM (MDA-MB-231 [1]): 90% | TGI (MDA-MB-231 [2]): Active | TGI (MDA-MB-231 [3]): >50% | TGI (MDA-MB-231 [4]): Active | TGI (MDA-MB-231 [5]): >50%

Compound: CCCN1N=C(c2ccc(Cl)cc2)C2C1C(=O)N(c1ccc(C)c(Br)c1)C2c1cccc(F)c1 (centres undefined)
inhibition at 5 µM (MDA-MB-231 [1]): > 70% | TGI (MDA-MB-231 [2]): Active | TGI (MDA-MB-231 [3]): Active | TGI (MDA-MB-231 [4]): Active | TGI (MDA-MB-231 [5]): Active

IC50 (MDA-MB-231 [6]): 2900 nM | Activity [15]: Not Active
Compound: Cc1ccc(N2C(=O)C3NN=C(c4ccc(Cl)cc4)C3C2c2cccc(F)c2)cc1Br (centres undefined)
Activity (MDA-MB-231 [6]): Dose-dependent effect | Activity (MDA-MB-231 [7]): Non-Toxic | Activity (U-87 MG [8]): inactive | Activity (NCI-H460 [9]): inactive | Activity (MIA PaCa-2 [10]): Active | Activity (U-87 MG [11]): Non-Toxic | Activity (NCI-H460 [12]): Non-Toxic | Activity (MIA PaCa-2 [13]): Non-Toxic | Activity (MDA-MB-231 [14]): inactive | inhibition at 5 µM (MDA-MB-231 [1]): > 70% | TGI (MDA-MB-231 [2]): 70% | TGI (MDA-MB-231 [3]): 60% | TGI (MDA-MB-231 [4]): 66% | TGI (MDA-MB-231 [5]): 47% | Activity (MDA-MB-231 [16]): Non-Toxic | Activity (Bone [17]): Active | Activity (Bone [18]): Active | Activity (Bone [19]): inactive | Activity (Bone [20]): inactive | Activity (MDA-MB-231 [21]): inactive | Activity (MDA-MB-231 [22]): 60% | Activity (MDA-MB-231 [23]): inactive | Activity (MDA-MB-231 [24]): inactive | Activity (MDA-MB-231 [25]): >80% | Activity (MDA-MB-231 [26]): Active | Activity (MDA-MB-231 [27]): inactive | Activity (MDA-MB-231 [28]): Active | Activity (MDA-MB-231 [29]): Active

Compound: O=C1C2NN=C(c3ccc(Cl)cc3)C2C(c2cccc(F)c2)N1c1cccc(Br)c1 (centres undefined)
inhibition at 5 µM (MDA-MB-231 [1]): > 70% | TGI (MDA-MB-231 [2]): Active | TGI (MDA-MB-231 [3]): Active | TGI (MDA-MB-231 [4]): Active | TGI (MDA-MB-231 [5]): Active

Compound: COc1ccc(N2C(=O)C3NN=C(c4ccc(Cl)cc4)C3C2c2cccc(F)c2)cn1 (centres undefined)
TGI (MDA-MB-231 [2]): Active | TGI (MDA-MB-231 [3]): Active | TGI (MDA-MB-231 [4]): Active | TGI (MDA-MB-231 [5]): Active

Compound: O=C1C2NN=C(c3ccc(Cl)cc3)C2C(c2ccc(C(F)(F)F)cc2)N1CCc1c[nH]c2ccccc12 (centres undefined)
inhibition at 5 µM (MDA-MB-231 [1]): 90% | TGI (MDA-MB-231 [2]): Active | TGI (MDA-MB-231 [3]): Active | TGI (MDA-MB-231 [4]): Active | TGI (MDA-MB-231 [5]): Active

Compound: O=C1C2C(C(c3ccc(Cl)cc3)=NN2C2CCCCC2)C(c2cccc(F)c2)N1CCc1c[nH]c2ccccc12 (centres undefined)
inhibition (MDA-MB-231 [1]): inactive | TGI (MDA-MB-231 [2]): Active | TGI (MDA-MB-231 [3]): Active | TGI (MDA-MB-231 [4]): Active | TGI (MDA-MB-231 [5]): Active
